Experimental data published in the RNAGym collection of RNA variant scans (doi:10.1126/science.aae0568).
Fewer inactive variants are shown than the library holds.

B1: tRNA (parent)
chain: GUUCCGUUGGCGUAAUGGUAACGCGUCUCCCUCCUAAGGAGAAGACUGCGGGUUCGAGUCCCGUACGGAACG

Variants of: B1
Assay: yeast fitness relative to wild type (ratio to wild type); higher = fitter; tRNA-Arg(CCU), competitive growth, 37 C, YPD
Outline: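 The tRNA-Arg(CCU) gene variants were made by chemical synthesis with a 3% per-site mutation rate at 69 sites and inserted at the native genomic locus of Saccharomyces cerevisiae. After pooling, the strains were competed in YPD at 37°C for 24 hours in six parallel replicates. Gene amplicons from the start population and each end population were read by 100-nucleotide paired-end sequencing, and Darwinian fitness relative to wild type was taken from genotype frequency changes. Genotypes needed ≥ 100 starting reads, and estimates < 0.5 were set to 0.5.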

| Variant | yeast fitness |
| --- | --- |
| GUUCUGUUGGGGUAAUGGUAACGUGUCUCCCUCCUAAGGAGCAGACUGCGGGUUCGAGUCCCGUCCGGAACG [C5U C11G C24U A42C A65C] | 0.605 |
| GUUCUGUUGGGGUAAUGGUAACGUGUCUCCCUCCUAAGGAGCAGACUGCGGGUUCGAGUCCCGUACAGAACG [C5U C11G C24U A42C G67A] | ≤ 0.5 |
| GUUCUGUUGGGGUAAUGGUAACGCGUCUGCCUCCUAAGGAGAAGACUGCGGGUUCGAGUCCCGUACGGAACG [C5U C11G C29G] | 0.733 |
| GUUCUGUUGGGGUAAUGGUAACGCGUCUCCUUCCUAAGGACAAGACUGCGGGUGCGAGUCCCGUACGGAACG [C5U C11G C31U G41C U54G] | 0.746 |
| GUUCUGUUGGGGUAAUGGUAACGCGUCUCCCUACUAAGGAGAAGACUGCGGGUUCGAGUCCCGUACGGAACG [C5U C11G C33A] | 0.557 |
| GUUCUGUUGGGGUAAUGGUAACGCGUCUCCCUACUAAGGAGAAGACUGCGGGUUCGAGUCCCGUACAGAACG [C5U C11G C33A G67A] | ≤ 0.5 |
| GUUCUGUUGGGGGAAUGGUAACCCGUCUCCCUCUUAAGGAGAAGACUGCGGGUUCGAGCCCCGUAUGGAACG [C5U C11G U13G G23C C34U U59C C66U] | ≤ 0.5 |
| GUUCUGUUGGGGUAAUGGGAACGGGUCUCUCUCCUAAGGAGAAGACUGCGGGUUCGAGUCCCGUACGGAACG [C5U C11G U19G C24G C30U] | 0.547 |
| GUUCUGUUGGGGUAAUGGGAACGGGUCUCUCUCCUAAGGAGAAGACUGCGGGUUCGAGUCUCGUACGGAACG [C5U C11G U19G C24G C30U C61U] | ≤ 0.5 |
| GUUCUGUUGGGGUAAUGGUAACGCGUCUCCCACCGAAGGAGAAGACUGCGGGUUAGAGUCGCGUACGGAACG [C5U C11G U32A U35G C55A C61G] | ≤ 0.5 |
| GUUCUGUUGGUGUCAUGGUAACGCGUCUCCCUCCUAAGGAGAAGACUGCGGGUUCGAGUCCCGUACGGAACG [C5U C11U A14C] | 0.731 |
| GUUCUGUUGGUGUCAUGGUAACGCGUCUCCCUCCUAAGGAGAAGACUGCGGGUUCGAGUCACGUACGGAACG [C5U C11U A14C C61A] | ≤ 0.5 |
| GUUCUGUUGGUGUGGUGGUAACGCGUCUCCCUCCUAAGGAGAAGACUCCGGGUUCGAGUCCCGUACGGAACG [C5U C11U A14G A15G G48C] | ≤ 0.5 |
| GUUCUGUUGGUGUACUGGUAACGCGUCACCCUCCUAAGGAGAAGACUGCGGGUUCGAGUCCUGUAAGGAACG [C5U C11U A15C U28A C62U C66A] | ≤ 0.5 |
| GUUCUGUUGGUGUAGUGGUAACGCGUCUCCCUCUUAAGGAGAACACGGCGGGUUCGAGUCCCGUACGGAACG [C5U C11U A15G C34U G44C U47G] | ≤ 0.5 |
| GUUCUGUUGGUGUAGUGGUAACGCGUCUCCCUCCUAAGGAGAAGACUCCGGGUUCGAGUCCCGUACGGAACG [C5U C11U A15G G48C] | 0.553 |
| GUUCUGUUGGUGUAGUGGUAACGCGUCUCCCUCCUAAGGAGAAGACUCCGGGUUCGAGUCCCUUACGGAUCG [C5U C11U A15G G48C G63U A70U] | ≤ 0.5 |
| GUUCUGUUGGUGUAAUGGUACCGUGCCACCGUCCUAAGGAGAAGACUGGGGGUUCGAGUCCCGUACGGAACG [C5U C11U A21C C24U U26C U28A C31G C49G] | ≤ 0.5 |
| GUUCUGUUGGUGUAAUGGUAGCGGGUCUCCCUCCUAAGGAGUCGACUGCGGGGUCGCGUCCCGUACGGAACG [C5U C11U A21G C24G A42U A43C U53G A57C] | ≤ 0.5 |

| Variant | yeast fitness |
| --- | --- |
| GUUCUGUUGGUGUAAUGGUAUCGCGUCUCCCUCCUAAGGAGAAGACUGCGGGUUCGAGUCCCGUACGGAACG [C5U C11U A21U] | 0.696 |
| GUUCUGUUGGUGUAAUGGUAACGCGUCUCCCUCCUUAGGAGAAGACUGCGGGUUCGAGUACCGUACGGAACG [C5U C11U A36U C60A] | ≤ 0.5 |
| GUUCUGUUGGUGUAAUGGUAACGCGUCUCCCUCCUUAGGAGAAGACUGCGGGUUCGAGUCCCGUAUGGAACG [C5U C11U A36U C66U] | ≤ 0.5 |
| GUUCUGUUGGUGUAAUGGUAACGCGUCUCCCUCCUAAGGUGAAGACUAUGGGUUCGAGUCCCGUACGGAACG [C5U C11U A40U G48A C49U] | 0.709 |
| GUUCUGUUGGUGUAAUGGUAACGCGUCUCCCUCCUAAGGAGAAGUCUGCGGGUUCGAGUCCCGUACGGACCG [C5U C11U A45U A70C] | 0.725 |
| GUUCUGUUGGUGUAAUGGUAACGGGUCUCCCUCCUAAGGAGAAGACUGCGGGUUCGAGUCUGGUCCGGAACG [C5U C11U C24G C61U C62G A65C] | ≤ 0.5 |
| GUUCUGUUGGUGUAAUGGUAACGCGUCUCGCUCCUAAGGAGAAGACUGCGGGUUCGAGUCACGUACGGAACG [C5U C11U C30G C61A] | ≤ 0.5 |
| GUUCUGUUGGUGUAAUGGUAACGCGUCUCCCUGCUAAGGAGACGACUGCGGGUUCGAGUCCCGUACGGAACG [C5U C11U C33G A43C] | ≤ 0.5 |
| GUUCUGUUGGUGUAAUGGUAACGCGUCUCCCUCCUAAGGAGAAGAGUGCGGGUUCGAGUCCCGUACGGAACG [C5U C11U C46G] | 0.7 |
| GUUCUGUUGGUGUAAUGGUAACGCGUCUCCCUCCUAAGGAGAAGAUUGCGGGUUCGAGUCCCGUACGGAACG [C5U C11U C46U] | 0.752 |
| GUUCUGUUGGUGUAAUGGUAACGCGUCUCCCUCCUAAGGAGAAGAUUGCGGGUUCGAGUCCCGUUCGGUACG [C5U C11U C46U A65U A69U] | 0.563 |
| GUUCUGUUGGUGUAAUGGUAACGCGUCUCCCUCCUAAGGAGAAGAUUGCGAGUUCGAGUCCCGUAUGGAACG [C5U C11U C46U G51A C66U] | ≤ 0.5 |
| GUUCUGUUGGUGUAAUGGUAACGCGUCUCCCUCCUAAGGAGAAGACUGCGGGUUCGAGUCGCCUACGGAACG [C5U C11U C61G G63C] | 0.546 |
| GUUCUGUUGGUGUAAUAGUAACGCGUCUCCGUCCUAAGGAGAAGACUGCGGGUUCGAGUCCCGUACGAAACG [C5U C11U G17A C31G G68A] | ≤ 0.5 |
| GUUCUGUUGGUGUAAUGGUAACGCAUCUCCCUCCUAGGGAGAAGAGUGCGCGUUCGCGUCUCGUACGGAACG [C5U C11U G25A A37G C46G G51C A57C C61U] | ≤ 0.5 |
| GUUCUGUUGGUGUAAUGGUAACGCCUCUCCCUCCUAAGGAGAAGACUGCGGGUUCGAGUCCCGUACGGAACG [C5U C11U G25C] | 0.694 |
| GUUCUGUUGGUGUAAUGGUAACGCGUCUCCCUCCUAAAGAGAAGACUGCGGGUUCGACUCUCGUAUGGAACG [C5U C11U G38A G58C C61U C66U] | 0.573 |
| GUUCUGUUGGUGUAAUGGUAACGCGUCCCCCUCGUAAGGGGAGGAGUGCGGAUUUGAGUCCCGUAUGGAACG [C5U C11U U28C C34G A40G A43G C46G G52A C55U C66U] | ≤ 0.5 |
